Source: PubChem (Broad Institute)
An excerpt weighted towards active compounds, which were near 2.7% of everything screened.
E-sel inducer = E-selectin induction on HUVECs; P16581; HUVEC E-selectin immunofluorescence imaging; normalized: neutral wells 0, TNF-alpha wells 100; activation, % at 7.58 µM; 260,000 compounds, 0.37% hits;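 active = mean E-selectin-positive cell signal at least 10% of the positive control, reached in at least 60% of replicates, without over 20% cell loss; inconclusive = no rule given, readout overlaps actives, possibly toxicity-flagged; inactive = the rest, including those meeting only one limit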
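Read-out: % PE-positive cells | Test system: HUVEC | Doses: One compound dose added by pin transfer | Buffer or medium: EGM-2 over gelatin coat | Signal: Immunofluorescence imaging | Benchmarks: TNF-alpha, DMSO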
F508del corr = correctors of CFTR F508del function in bronchial epithelial cells | CFBE cells, YFP halide quenching; stimulated with forskolin plus potentiator P3; % fluorescence drop versus neutral controls | activity (quench increase), % at 7.58 µM | 350,000 compounds, 0.36% hits | AID 720511;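 active = mean added fluorescence quench of at least 8% versus neutral control, with both replicates also reaching 8%; inconclusive = only one of the mean or replicate conditions met; inactive = mean below 8% and not both replicates reaching 8%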;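 note: cells transiently co-express mutant CFTR-F508del with the halide-sensitive YFP; corrector assay measuring rescue of mutant channel to the surface after 24 h compound exposure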
S100A4 MyoIIA = S100A4-myosin IIA interaction inhibition; S100A4/TAMRA-MyoIIA peptide fluorescence polarization; inhibition, % at 10.7 µM; 360,000 compounds, 0.14% hits; AID 652163;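 active = mean inhibition of at least 70% across replicates, with every replicate also reaching that level; inconclusive = mean inhibition reaches 70% but some replicates fall short; inactive = mean inhibition below 70%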
Target sequence (P26447 whole entry, looked up): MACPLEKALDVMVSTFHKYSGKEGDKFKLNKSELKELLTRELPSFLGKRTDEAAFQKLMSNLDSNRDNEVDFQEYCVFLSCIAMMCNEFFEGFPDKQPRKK
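assay system = human S100A4 monomer with TAMRA-labelled myosin IIA peptide | also added = labelled myosin peptide probe, 5 nM | incubation = 5 min between mix addition and reading | control set = DMSO and TFP controls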
FGF22 binding = binders of recombinant human FGF22 by thermal shift. SYPRO orange fluorescence; percent of sucrose octasulfate shift, DMSO zero. activity (Tm shift, normalised), % at 9.99 µM. 340,000 compounds, 1.5% hits;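 active = mean Tm shift, scaled 0 neutral to 100 positive control, at about 1.3% or above, every replicate too, limit read from the data; inconclusive = no clear call, values can overlap the other calls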
Target sequence (Q9HCT0 whole entry, looked up): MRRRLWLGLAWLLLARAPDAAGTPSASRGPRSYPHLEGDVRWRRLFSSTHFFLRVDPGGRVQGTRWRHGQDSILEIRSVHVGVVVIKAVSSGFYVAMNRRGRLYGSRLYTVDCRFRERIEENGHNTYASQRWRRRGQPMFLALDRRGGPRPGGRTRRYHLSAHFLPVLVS
Env fusion inh = HIV envelope-mediated fusion inhibition; inhibition, % at 12.3 µM; AID 651610; 360,000 compounds, 1.1% hits; HeLa-JRFL Env/CEM21 cell fusion, luciferase;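 active = mean replicate inhibition score of at least 50 and every replicate individually at or above 50; inconclusive = only one of the two criteria met; inactive = mean below 50 and not all replicates reaching 50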
Large screens that a line does not name were inactive; [ ] = another dose, or the depositor's remark.

O=C(CN1CCCCC1)Nc1ccc(S(=O)(=O)c2ccc(NC(=O)CN3CCCCC3)cc2)cc1	FGF22 binding 44
CC1(C)CC[C@]2(C(=O)n3ccnc3)CC[C@]3(C)[C@H](C(=O)C=C4[C@@]5(C)C=C(C#N)C(=O)C(C)(C)[C@@H]5CC[C@]43C)[C@@H]2C1	Env fusion inh 109.5
CN(C)c1ccc(NC(=S)Nc2ccc3c(c2)c(=O)n(C)n3-c2ccc(C(C)(C)C)cc2)cc1	Env fusion inh 58
Cc1onc(-c2ccccc2)c1C(=O)NC(=S)NNC(=O)c1ccc(O)cc1	Env fusion inh 69 (no result: E-sel inducer, F508del corr, S100A4 MyoIIA, FGF22 binding)
COc1cccc(NC(=O)Nc2ccc3c(c2)C(=O)N(C)C[C@@H](OC)[C@H](C)CN(CCC(F)(F)F)[C@H](C)CO3)c1	none
O=C(/C=C/c1ccco1)NC(=S)Nc1nc(-c2ccc3ccccc3c2)cs1	F508del corr 12.1 (no result: E-sel inducer, Env fusion inh)
C[C@H]1CN([C@@H](C)CO)C(=O)c2cc(C3=CCCC3)cnc2O[C@H]1CN(C)Cc1ccc(F)cc1	none
C[C@@H]1CN([C@@H](C)CO)C(=O)c2cc(C#CC(C)(C)O)cnc2O[C@@H]1CN(C)C(=O)C1CCCCC1	none (no result: S100A4 MyoIIA, FGF22 binding)
O=S(=O)(N[C@H]1CC[C@@H](CCn2cc(-c3cccc(F)c3)nn2)O[C@@H]1CO)c1ccccc1	none
COCCNC(=O)NC12CC3(C)CC(C)(CC(C)(C3)C1)C2	F508del corr 10.1
CO[C@@H]1CN(C)C(=O)c2ccc(NC(=O)C3CC3)cc2OC[C@H](C)N(C(=O)Cc2ccccn2)C[C@@H]1C	none (no result: Env fusion inh)
CCc1ccc(-n2c(=S)sc3c(=O)n(-c4ccccc4C)c(SCC(=O)O)nc32)cc1	E-sel inducer 59.8
CCC(=O)N1CC(=O)N2[C@@H](CO)[C@H](c3ccc(-c4ccc(C#N)cc4)cc3)[C@@H]2C1	none (no result: S100A4 MyoIIA, FGF22 binding, Env fusion inh)
CCOC(=O)N1CCN(C(=O)CSc2nnc(COc3ccccc3)o2)CC1	none
C[C@H]1CN([C@@H](C)CO)C(=O)Cc2cc(NC(=O)Cn3cnnn3)ccc2O[C@H]1CN(C)Cc1ccc(Cl)c(Cl)c1	none (no result: Env fusion inh)
CC(c1ccncn1)N(C)Cc1nc(-c2ccc(C(F)(F)F)cc2)no1 (stereo not given)	none
COc1ccccc1/C=C/c1nc(S(=O)(=O)c2ccccc2)c(NCCN(C)C)o1	none (no result: E-sel inducer)
O=C1O[C@H](c2ccccc2)[C@H](c2ccccc2)N2[C@H]1[C@@H](C(=O)N1CCCCCCC1)[C@]1(C(=O)Nc3ccccc31)[C@H]2c1ccccc1OCCO	Env fusion inh 58.9[16.7 µM] (no result: E-sel inducer)
Cc1oc(C(C)(C)C)cc1C(=O)Nc1cccc(/C=C\C(=O)O)c1	none (no result: E-sel inducer, F508del corr, S100A4 MyoIIA, FGF22 binding)
Cc1cc(C(=O)CN2C(=O)c3ccccc3S2(=O)=O)c(C)n1C(C)C	Env fusion inh 91
CCc1c(C)nc(SCC(=O)Nc2nc(-c3ccc(OC)cc3)cs2)[nH]c1=O	FGF22 binding 43 (no result: E-sel inducer)
CCCn1c(SCC(=O)Nc2nc3c(s2)CCCC3)nc2c1c(=O)n(C)c(=O)n2C	none (no result: E-sel inducer, F508del corr, S100A4 MyoIIA, FGF22 binding)
CCc1nc(N2CCCCC2C)c2oc3ccccc3c2n1 (stereo not given)	Env fusion inh 75.4 (no result: E-sel inducer, F508del corr, S100A4 MyoIIA, FGF22 binding)
C=CCNC(=S)NC(=O)c1oc2ccccc2c1C	E-sel inducer 48.8 (no result: FGF22 binding)
O=C(C[C@H]1C[C@H]2c3cc(NS(=O)(=O)c4ccc(F)cc4)ccc3O[C@H]2[C@@H](CO)O1)NCc1ccccc1F	Env fusion inh 83[16.7 µM] (no result: FGF22 binding)
Cc1ccc(C(NC(=O)N2CCCC2)C(Cl)Cl)cc1F (stereo not given)	FGF22 binding 44 (no result: E-sel inducer)
COC(=O)c1ccc2nc(NC(=O)C(C)(C)C)sc2c1	FGF22 binding 43 (no result: E-sel inducer)
C/C=C/c1ccc([C@H]2[C@@H](CO)N(C(=O)C3CC3)C23CN(S(=O)(=O)CC)C3)cc1	none (no result: FGF22 binding)
OC1CCCN(CC(O)c2ccccc2)C1 (stereo not given)	FGF22 binding 42.9 (no result: E-sel inducer)
CCn1c(SCC(=O)NCc2ccco2)nnc1C1CCCC1	none
C[C@@H]1CCCCO[C@H](CN(C)S(=O)(=O)c2cccs2)[C@H](C)CN([C@@H](C)CO)C(=O)c2cc(NC(=O)c3ccncc3)ccc2O1	none (no result: E-sel inducer)
